Assay results published in ChEMBL document CHEMBL4339192, “De Novo Designed Amphipathic α-Helical Antimicrobial Peptides Incorporating Dab and Dap Residues on the Polar Face To Treat the Gram-Negative Pathogen, Acinetobacter baumannii” (J Med Chem, 2019).
Values after ≈ are worked out from the molar mass of the structure shown. Where a SMILES comes first, the peptide text is derived from it. [ ]: non-standard residue; d: D form. Dap = NC[C@H](N)C(=O)O

Tests used:
[1] = Therapeutic index, ratio of HC50 for human RBC to MIC for polymyxin B/colistin-resistant Acinetobacter baumannii M89952; type: toxicity; conditions: human red blood cells, read-out: TI
Outline: (§1)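 T.I. = HC50/MIC. For HC50, peptide (quantified by amino acid analysis) was two-fold serially diluted over 12 concentrations up to 1000 μg/mL. It was incubated with 1% fresh human erythrocytes in PBS, pH 7.4, for 18 h at 37 °C. After 800g centrifugation, hemoglobin was read at 570 nm against water (100%) and no-peptide (0%) controls. HC50 came from a lysis-versus-concentration plot, average of 3 replicates.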

Acinetobacter baumannii [2] = assay: Antibacterial activity against Acinetobacter baumannii isolate 1035794 measured after 24 hrs by microtiter dilution method; type: functional; conditions: isolate 1035794, 24 h
Outline: (§2)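 Broth microdilution in Mueller-Hinton (MH) medium. […] Plates were incubated 24 h at 37 °C. MIC was the lowest peptide concentration that inhibited growth, based on three sets of replicates.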

Acinetobacter baumannii [3] = assay: Antibacterial activity against Acinetobacter baumannii isolate 1021371 measured after 24 hrs by microtiter dilution method; type: functional; conditions: isolate 1021371, 24 h; outline: as §2
[4] = Therapeutic index, ratio of HC50 for human RBC to MIC for polymyxin B/colistin-resistant Acinetobacter baumannii M89941; type: toxicity; conditions: human red blood cells, read-out: TI; outline: as §1
Acinetobacter baumannii [5] = assay: Antibacterial activity against Acinetobacter baumannii isolate 981650 measured after 24 hrs by microtiter dilution method; type: functional; conditions: isolate 981650, 24 h; outline: as §2
Acinetobacter baumannii [6] = assay: Antibacterial activity against Acinetobacter baumannii isolate 1018887 measured after 24 hrs by microtiter dilution method; type: functional; conditions: isolate 1018887, 24 h; outline: as §2
Acinetobacter baumannii [7] = assay: Antibacterial activity against Acinetobacter baumannii isolate 1010245 measured after 24 hrs by microtiter dilution method; type: functional; conditions: isolate 1010245, 24 h; outline: as §2
[8] = Therapeutic index, ratio of HC50 for human RBC to MIC for polymyxin B/colistin-resistant Acinetobacter baumannii M89963; type: toxicity; conditions: human red blood cells, read-out: TI; outline: as §1
Acinetobacter baumannii [9] = assay: Antibacterial activity against polymyxin B/colistin-resistant Acinetobacter baumannii M89963 measured after 24 hrs by microtiter dilution method; type: functional; conditions: M89963, 24 h; outline: as §2
Acinetobacter baumannii [10] = assay: Antibacterial activity against polymyxin B/colistin-resistant Acinetobacter baumannii M89953 measured after 24 hrs by microtiter dilution method; type: functional; conditions: M89953, 24 h; outline: as §2
Acinetobacter baumannii [11] = assay: Antibacterial activity against Acinetobacter baumannii isolate 1002956 measured after 24 hrs by microtiter dilution method; type: functional; conditions: isolate 1002956, 24 h; outline: as §2
Acinetobacter baumannii [12] = assay: Antibacterial activity against Acinetobacter baumannii isolate 1017395 measured after 24 hrs by microtiter dilution method; type: functional; conditions: isolate 1017395, 24 h; outline: as §2
[13] = Therapeutic index, ratio of HC50 for human RBC to MIC for polymyxin B/colistin-resistant Acinetobacter baumannii M89951; type: toxicity; conditions: human red blood cells, read-out: TI; outline: as §1
[14] = Therapeutic index, ratio of HC50 for human RBC to MIC for polymyxin B/colistin-resistant Acinetobacter baumannii M89955; type: toxicity; conditions: human red blood cells, read-out: TI; outline: as §1
Acinetobacter baumannii [15] = assay: Antibacterial activity against polymyxin B/colistin-resistant Acinetobacter baumannii M89951 measured after 24 hrs by microtiter dilution method; type: functional; conditions: M89951, 24 h; outline: as §2
Acinetobacter baumannii [16] = assay: Antibacterial activity against polymyxin B/colistin-resistant Acinetobacter baumannii M89941 measured after 24 hrs by microtiter dilution method; type: functional; conditions: M89941, 24 h; outline: as §2
Acinetobacter baumannii [17] = assay: Antibacterial activity against Acinetobacter baumannii isolate 963618 measured after 24 hrs by microtiter dilution method; type: functional; conditions: isolate 963618, 24 h; outline: as §2
Acinetobacter baumannii [18] = assay: Antibacterial activity against Acinetobacter baumannii isolate 968886 measured after 24 hrs by microtiter dilution method; type: functional; conditions: isolate 968886, 24 h; outline: as §2
Acinetobacter baumannii [19] = assay: Antibacterial activity against Acinetobacter baumannii isolate 964304 measured after 24 hrs by microtiter dilution method; type: functional; conditions: isolate 964304, 24 h; outline: as §2
Acinetobacter baumannii [20] = assay: Antibacterial activity against Acinetobacter baumannii 649 measured after 24 hrs in presence of 25% human serum by microtiter dilution method; type: functional; conditions: Acinetobacter baumannii, 649, 24 h
Outline: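 Blood strain 649 was tested by MH broth microdilution with and without 25% (v/v) human serum added to the medium. The test used a final inoculum of 5 × 10^5 cfu/mL and incubation at 37 °C. The ratio is the MIC in serum over the MIC in MH alone.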

Acinetobacter baumannii [21] = assay: Antibacterial activity against Acinetobacter baumannii isolate 1035166 measured after 24 hrs by microtiter dilution method; type: functional; conditions: isolate 1035166, 24 h; outline: as §2
Acinetobacter baumannii [22] = assay: Antibacterial activity against Acinetobacter baumannii isolate 1010282 measured after 24 hrs by microtiter dilution method; type: functional; conditions: isolate 1010282, 24 h; outline: as §2
Acinetobacter baumannii [23] = assay: Antibacterial activity against polymyxin B/colistin-resistant Acinetobacter baumannii M89952 measured after 24 hrs by microtiter dilution method; type: functional; conditions: M89952, 24 h; outline: as §2
Acinetobacter baumannii [24] = assay: Antibacterial activity against Acinetobacter baumannii 649 measured after 24 hrs by microtiter dilution method; type: functional; conditions: Acinetobacter baumannii, 649, 24 h; outline: as §2
Acinetobacter baumannii [25] = assay: Antibacterial activity against Acinetobacter baumannii isolate 1007660 measured after 24 hrs by microtiter dilution method; type: functional; conditions: isolate 1007660, 24 h; outline: as §2
Acinetobacter baumannii [26] = assay: Antibacterial activity against Acinetobacter baumannii isolate 977751 measured after 24 hrs by microtiter dilution method; type: functional; conditions: isolate 977751, 24 h; outline: as §2
Acinetobacter baumannii [27] = assay: Antibacterial activity against Acinetobacter baumannii isolate 961997 measured after 24 hrs by microtiter dilution method; type: functional; conditions: isolate 961997, 24 h; outline: as §2
Acinetobacter baumannii [28] = assay: Antibacterial activity against Acinetobacter baumannii isolate 1001611 measured after 24 hrs by microtiter dilution method; type: functional; conditions: isolate 1001611, 24 h; outline: as §2
Acinetobacter baumannii [29] = assay: Antibacterial activity against polymyxin B/colistin-resistant Acinetobacter baumannii M89949 measured after 24 hrs by microtiter dilution method; type: functional; conditions: M89949, 24 h; outline: as §2
[30] = Therapeutic index, ratio of HC50 for human RBC to MIC for polymyxin B/colistin-resistant Acinetobacter baumannii M89949; type: toxicity; conditions: human red blood cells, read-out: TI; outline: as §1
Acinetobacter baumannii [31] = assay: Antibacterial activity against Acinetobacter baumannii isolate 9383370 measured after 24 hrs by microtiter dilution method; type: functional; conditions: isolate 9383370, 24 h; outline: as §2
Acinetobacter baumannii [32] = assay: Antibacterial activity against Acinetobacter baumannii isolate 963659 measured after 24 hrs by microtiter dilution method; type: functional; conditions: isolate 963659, 24 h; outline: as §2
[33] = Hemolytic activity against human RBC measured after 18 hrs by spectrophotometric method; type: ADME, cell-based, Erythrocyte; conditions: human red blood cells (erythrocytes)
Outline: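 Peptide (amount by amino acid analysis), two-fold serial dilutions at 12 concentrations up to 1000 μg/mL, with 1% human erythrocytes in PBS pH 7.4, 37 °C, 18 h. Unlysed cells removed by centrifugation (800g); hemoglobin read at 570 nm. Water-lysed cells = 100%, no-peptide cells = 0%. HC50 from plot of % lysis vs concentration (μM), average of 3 replicates.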

[34] = Therapeutic index, ratio of HC50 for human RBC to MIC for polymyxin B/colistin-resistant Acinetobacter baumannii M89953; type: toxicity; conditions: human red blood cells, read-out: TI; outline: as §1
Acinetobacter baumannii [35] = assay: Antibacterial activity against Acinetobacter baumannii isolate 952654 measured after 24 hrs by microtiter dilution method; type: functional; conditions: isolate 952654, 24 h; outline: as §2
Acinetobacter baumannii [36] = assay: Antibacterial activity against polymyxin B/colistin-resistant Acinetobacter baumannii M89955 measured after 24 hrs by microtiter dilution method; type: functional; conditions: M89955, 24 h; outline: as §2
Acinetobacter baumannii [37] = assay: Antibacterial activity against Acinetobacter baumannii isolate 965463 measured after 24 hrs by microtiter dilution method; type: functional; conditions: isolate 965463, 24 h; outline: as §2

For `CC(=O)N[C@H](CCCCN)C(=O)N[C@H](CC(C)C)C(=O)N[C@@H](CN)C(=O)N[C@H](CO)C(=O)N[C@H](CC(C)C)C(=O)N[C@H](CC(C)C)C(=O)N[C@@H](CN)C(=O)N[C@@H](C(=O)N[C@H](CC(C)C)C(=O)N[C@H](CO)C(=O)N[C@@H](CN)C(=O)N[C@H](C)C(=O)N[C@H](CCCCN)C(=O)N[C@H](C)C(=O)N[C@H](C)C(=O)N[C@H](CCCCN)C(=O)N[C@H](CC(C)C)C(=O)N[C@@H](CN)C(=O)N[C@@H](C(=O)N[C@H](CC(C)C)C(=O)N[C@H](CC(C)C)C(=O)N[C@@H](CN)C(=O)N[C@H](C)C(=O)N[C@H](CC(C)C)C(=O)N[C@H](CO)C(=O)N[C@@H](CN)C(N)=O)[C@H](C)O)[C@H](C)O` (Ac-[dK][dL][Dap][dS][dL][dL][Dap][dT][dL][dS][Dap][dA][dK][dA][dA][dK][dL][Dap][dT][dL][dL][Dap][dA][dL][dS][Dap]-NH2), which selectivity ratio [1] is on record?
The selectivity ratio was greater than 957.

What about the MIC (Acinetobacter baumannii [2]) of the same compound?
Its MIC is 0.8 µM (≈ 2.09 µg/mL).

And the MIC (Acinetobacter baumannii [3])?
Its MIC is 1.5 µM (≈ 3.92 µg/mL).

What about the selectivity ratio [4] of the same compound?
The selectivity ratio was greater than 957.

What about the MIC (Acinetobacter baumannii [5]) of the same compound?
Its MIC is 0.8 µM (≈ 2.09 µg/mL).

And the MIC (Acinetobacter baumannii [6])?
The MIC was 0.8 µM (≈ 2.09 µg/mL).

What about the MIC (Acinetobacter baumannii [7]) of the same compound?
Its MIC is 0.8 µM (≈ 2.09 µg/mL).

And the selectivity ratio [8]?
Its selectivity ratio is greater than 957.

What about the MIC (Acinetobacter baumannii [9]) of the same compound?
Its MIC is 1.5 µM (≈ 3.92 µg/mL).

And the MIC (Acinetobacter baumannii [10])?
The MIC was 3 µM (≈ 7.84 µg/mL).

And the MIC (Acinetobacter baumannii [11])?
Its MIC is 0.8 µM (≈ 2.09 µg/mL).

What about the MIC (Acinetobacter baumannii [12]) of the same compound?
The MIC was 1.5 µM (≈ 3.92 µg/mL).

And the selectivity ratio [13]?
Its selectivity ratio is greater than 957.

What about the selectivity ratio [14] of the same compound?
Its selectivity ratio is greater than 957.

And the MIC (Acinetobacter baumannii [15])?
Its MIC is 3 µM (≈ 7.84 µg/mL).

And the MIC (Acinetobacter baumannii [16])?
Its MIC is 0.8 µM (≈ 2.09 µg/mL).

And the MIC (Acinetobacter baumannii [17])?
The MIC was 0.8 µM (≈ 2.09 µg/mL).

What about the MIC (Acinetobacter baumannii [18]) of the same compound?
Its MIC is 1.5 µM (≈ 3.92 µg/mL).

And the MIC (Acinetobacter baumannii [19])?
The MIC was 1.5 µM (≈ 3.92 µg/mL).

And the MIC (Acinetobacter baumannii [20])?
The MIC was 3 µM.

What about the MIC (Acinetobacter baumannii [21]) of the same compound?
Its MIC is 0.8 µM (≈ 2.09 µg/mL).

And the MIC (Acinetobacter baumannii [22])?
Its MIC is 0.8 µM (≈ 2.09 µg/mL).

What about the MIC (Acinetobacter baumannii [23]) of the same compound?
Its MIC is 0.8 µM (≈ 2.09 µg/mL).

What about the MIC (Acinetobacter baumannii [24]) of the same compound?
The MIC was 0.8 µM (≈ 2.09 µg/mL).

What about the MIC (Acinetobacter baumannii [25]) of the same compound?
Its MIC is 0.8 µM (≈ 2.09 µg/mL).

And the MIC (Acinetobacter baumannii [26])?
The MIC was 0.8 µM (≈ 2.09 µg/mL).

What about the MIC (Acinetobacter baumannii [27]) of the same compound?
Its MIC is 1.5 µM (≈ 3.92 µg/mL).

And the MIC (Acinetobacter baumannii [28])?
The MIC was 0.4 µM (≈ 1.05 µg/mL).

What about the MIC (Acinetobacter baumannii [29]) of the same compound?
Its MIC is 0.8 µM (≈ 2.09 µg/mL).

What about the selectivity ratio [30] of the same compound?
The selectivity ratio was greater than 957.

And the MIC (Acinetobacter baumannii [31])?
Its MIC is 0.8 µM (≈ 2.09 µg/mL).

What about the MIC (Acinetobacter baumannii [32]) of the same compound?
The MIC was 1.5 µM (≈ 3.92 µg/mL).

What about the HC50 at 18 h [33] of the same compound?
Its HC50 at 18 h is greater than 1.15 mM.

And the selectivity ratio [34]?
Its selectivity ratio is greater than 957.

And the MIC (Acinetobacter baumannii [35])?
The MIC was 1.5 µM (≈ 3.92 µg/mL).

What about the MIC (Acinetobacter baumannii [36]) of the same compound?
Its MIC is 0.8 µM (≈ 2.09 µg/mL).

And the MIC (Acinetobacter baumannii [37])?
Its MIC is 1.5 µM (≈ 3.92 µg/mL).
